Test results: ChEMBL document CHEMBL1240515, “Discovery of mitogen-activated protein kinase-interacting kinase 1 inhibitors by a comprehensive fragment-oriented virtual screening approach” (J Med Chem, 2010)

How the values were obtained:
[1] = target: T1, MAP kinase-interacting serine/threonine-protein kinase 1 (Homo sapiens, UniProt Q9BUB5); assay: Inhibition of MNK1
Target sequence in this assay (Q9BUB5 whole entry): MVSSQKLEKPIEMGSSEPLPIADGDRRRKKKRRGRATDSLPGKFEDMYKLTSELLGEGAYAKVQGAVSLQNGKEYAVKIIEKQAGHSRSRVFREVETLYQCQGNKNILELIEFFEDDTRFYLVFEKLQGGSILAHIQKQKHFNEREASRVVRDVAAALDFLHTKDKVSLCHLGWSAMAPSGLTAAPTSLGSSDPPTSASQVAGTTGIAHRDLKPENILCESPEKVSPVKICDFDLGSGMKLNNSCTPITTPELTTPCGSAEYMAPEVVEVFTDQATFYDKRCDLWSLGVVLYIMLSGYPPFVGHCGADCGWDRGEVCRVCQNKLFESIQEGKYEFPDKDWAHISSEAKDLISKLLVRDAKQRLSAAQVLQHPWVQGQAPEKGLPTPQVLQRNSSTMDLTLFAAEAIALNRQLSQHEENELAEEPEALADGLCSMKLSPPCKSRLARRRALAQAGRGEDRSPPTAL

[2] = target: T1, MAP kinase-interacting serine/threonine-protein kinase 1; assay: Inhibition of MNK1 at 5 uM
In short: (§1)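 Recombinant MNK1 (4 μg/mL) or MNK2 (0.7 μg/mL) final. Reaction contained 100 μM ATP and 300 μM eIF4E-derived peptide, run 60 min at 30 °C. ADP was detected by resorufin fluorescence. Tested at 5 μM in duplicate.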
Target sequence in this assay (Q9BUB5 whole entry, looked up): as the sequence (Q9BUB5 whole entry) above

[3] = target: T2, MAP kinase-interacting serine/threonine-protein kinase 2 (Homo sapiens, UniProt Q9HBH9); assay: Inhibition of MNK2 at 5 uM; in short: as §1
[4] = target: T2, MAP kinase-interacting serine/threonine-protein kinase 2; assay: Inhibition of MNK2
[5] = target: RAC-alpha serine/threonine-protein kinase (Homo sapiens) (UniProt P31749); assay: Inhibition of AKT1 at 5 uM
In short: (§2)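 Single-concentration panel run at an outside kinase screening provider. The compound was tested at 5 μM in duplicate.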

[6] = target: NUAK family SNF1-like kinase 1 (Homo sapiens) (UniProt O60285); assay: Inhibition of ARK5 at 5 uM; in short: as §2
NUAK family SNF1-like kinase 1 (Homo sapiens), sequence (O60285 whole entry): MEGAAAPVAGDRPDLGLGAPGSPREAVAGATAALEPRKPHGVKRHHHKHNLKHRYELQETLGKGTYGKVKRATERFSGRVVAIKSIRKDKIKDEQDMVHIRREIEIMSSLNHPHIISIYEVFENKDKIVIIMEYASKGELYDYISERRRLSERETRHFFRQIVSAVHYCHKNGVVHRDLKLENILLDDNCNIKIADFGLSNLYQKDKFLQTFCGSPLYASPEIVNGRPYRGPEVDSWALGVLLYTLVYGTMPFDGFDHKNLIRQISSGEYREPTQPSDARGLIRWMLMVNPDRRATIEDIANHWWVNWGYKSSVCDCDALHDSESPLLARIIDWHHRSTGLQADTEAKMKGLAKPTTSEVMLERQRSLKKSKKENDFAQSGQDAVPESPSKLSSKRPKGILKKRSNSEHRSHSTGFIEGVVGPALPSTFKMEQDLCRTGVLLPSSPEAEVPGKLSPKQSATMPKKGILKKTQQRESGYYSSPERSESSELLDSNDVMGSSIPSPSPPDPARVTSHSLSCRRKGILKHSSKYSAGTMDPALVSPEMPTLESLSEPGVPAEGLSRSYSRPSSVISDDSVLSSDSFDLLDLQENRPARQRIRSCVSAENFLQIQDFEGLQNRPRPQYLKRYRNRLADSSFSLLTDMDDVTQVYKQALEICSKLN

[7] = system: Serine/threonine-protein kinase B-raf (Homo sapiens), P15056 [V600E]; assay: Inhibition of B-RAFV600E at 5 uM; in short: as §2
[8] = target: Casein kinase I isoform alpha (Homo sapiens) (UniProt P48729); assay: Inhibition of CK1alpha1 at 5 uM; in short: as §2
Casein kinase I isoform alpha (Homo sapiens), sequence (P48729 2-337 limits assumed): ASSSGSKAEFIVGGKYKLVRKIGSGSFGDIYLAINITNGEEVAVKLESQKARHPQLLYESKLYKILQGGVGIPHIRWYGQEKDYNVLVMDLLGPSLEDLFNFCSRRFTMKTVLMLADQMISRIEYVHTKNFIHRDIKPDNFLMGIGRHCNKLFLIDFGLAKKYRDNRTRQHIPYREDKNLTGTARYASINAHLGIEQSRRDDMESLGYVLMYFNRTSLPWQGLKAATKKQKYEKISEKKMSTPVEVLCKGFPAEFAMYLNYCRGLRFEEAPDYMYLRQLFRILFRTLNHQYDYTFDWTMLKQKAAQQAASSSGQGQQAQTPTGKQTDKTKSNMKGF

[9] = target: Dual specificity tyrosine-phosphorylation-regulated kinase 1A (Homo sapiens) (UniProt Q13627); assay: Inhibition of DYRK1A at 5 uM; in short: as §2
[10] = target: Epidermal growth factor receptor (Homo sapiens) (UniProt P00533); assay: Inhibition of EGFR at 5 uM; in short: as §2
[11] = target: Mitogen-activated protein kinase 3 (Homo sapiens) (UniProt P27361); assay: Inhibition of ERK1 at 5 uM; in short: as §2
[12] = target: Focal adhesion kinase 1 (Homo sapiens) (UniProt Q05397); assay: Inhibition of FAK at 5 uM; in short: as §2
[13] = target: Fibroblast growth factor receptor 1 (Homo sapiens) (UniProt P11362); assay: Inhibition of FGFR1 at 5 uM; in short: as §2
Fibroblast growth factor receptor 1 (Homo sapiens), sequence (P11362 22-822 limits assumed): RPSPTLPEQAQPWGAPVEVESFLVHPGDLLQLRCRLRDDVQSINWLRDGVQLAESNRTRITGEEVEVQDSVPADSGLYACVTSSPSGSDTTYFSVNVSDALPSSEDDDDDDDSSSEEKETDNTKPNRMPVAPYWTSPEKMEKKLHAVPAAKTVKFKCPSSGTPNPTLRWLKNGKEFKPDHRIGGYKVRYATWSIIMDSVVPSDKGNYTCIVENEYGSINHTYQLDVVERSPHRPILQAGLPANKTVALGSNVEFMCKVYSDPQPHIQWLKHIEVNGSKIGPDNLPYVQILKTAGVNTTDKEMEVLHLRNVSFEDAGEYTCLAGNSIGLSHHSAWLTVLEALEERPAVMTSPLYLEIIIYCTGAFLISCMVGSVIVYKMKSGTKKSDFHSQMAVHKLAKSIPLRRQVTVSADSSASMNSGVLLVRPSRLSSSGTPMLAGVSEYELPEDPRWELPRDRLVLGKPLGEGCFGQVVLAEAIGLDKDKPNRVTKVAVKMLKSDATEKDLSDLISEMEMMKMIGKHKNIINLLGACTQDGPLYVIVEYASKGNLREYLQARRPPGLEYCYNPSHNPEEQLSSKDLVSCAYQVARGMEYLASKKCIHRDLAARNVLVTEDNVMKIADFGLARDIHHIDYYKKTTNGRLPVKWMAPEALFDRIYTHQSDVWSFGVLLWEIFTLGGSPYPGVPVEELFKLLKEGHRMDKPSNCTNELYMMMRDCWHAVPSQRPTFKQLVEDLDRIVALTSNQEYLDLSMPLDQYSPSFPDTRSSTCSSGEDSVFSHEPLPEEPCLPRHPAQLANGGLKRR

[14] = target: Receptor-type tyrosine-protein kinase FLT3 (Homo sapiens) (UniProt P36888); assay: Inhibition of FLT3 at 5 uM; in short: as §2
[15] = target: Insulin-like growth factor 1 receptor (Homo sapiens) (UniProt P08069); assay: Inhibition of IGF1R at 5 uM; in short: as §2
[16] = target: Inhibitor of nuclear factor kappa-B kinase subunit beta (Homo sapiens) (UniProt O14920); assay: Inhibition of IKK-beta at 5 uM; in short: as §2
[17] = target: Tyrosine-protein kinase JAK2 (Homo sapiens) (UniProt O60674); assay: Inhibition of JAK2 at 5 uM; in short: as §2
Tyrosine-protein kinase JAK2 (Homo sapiens), sequence (O60674 whole entry): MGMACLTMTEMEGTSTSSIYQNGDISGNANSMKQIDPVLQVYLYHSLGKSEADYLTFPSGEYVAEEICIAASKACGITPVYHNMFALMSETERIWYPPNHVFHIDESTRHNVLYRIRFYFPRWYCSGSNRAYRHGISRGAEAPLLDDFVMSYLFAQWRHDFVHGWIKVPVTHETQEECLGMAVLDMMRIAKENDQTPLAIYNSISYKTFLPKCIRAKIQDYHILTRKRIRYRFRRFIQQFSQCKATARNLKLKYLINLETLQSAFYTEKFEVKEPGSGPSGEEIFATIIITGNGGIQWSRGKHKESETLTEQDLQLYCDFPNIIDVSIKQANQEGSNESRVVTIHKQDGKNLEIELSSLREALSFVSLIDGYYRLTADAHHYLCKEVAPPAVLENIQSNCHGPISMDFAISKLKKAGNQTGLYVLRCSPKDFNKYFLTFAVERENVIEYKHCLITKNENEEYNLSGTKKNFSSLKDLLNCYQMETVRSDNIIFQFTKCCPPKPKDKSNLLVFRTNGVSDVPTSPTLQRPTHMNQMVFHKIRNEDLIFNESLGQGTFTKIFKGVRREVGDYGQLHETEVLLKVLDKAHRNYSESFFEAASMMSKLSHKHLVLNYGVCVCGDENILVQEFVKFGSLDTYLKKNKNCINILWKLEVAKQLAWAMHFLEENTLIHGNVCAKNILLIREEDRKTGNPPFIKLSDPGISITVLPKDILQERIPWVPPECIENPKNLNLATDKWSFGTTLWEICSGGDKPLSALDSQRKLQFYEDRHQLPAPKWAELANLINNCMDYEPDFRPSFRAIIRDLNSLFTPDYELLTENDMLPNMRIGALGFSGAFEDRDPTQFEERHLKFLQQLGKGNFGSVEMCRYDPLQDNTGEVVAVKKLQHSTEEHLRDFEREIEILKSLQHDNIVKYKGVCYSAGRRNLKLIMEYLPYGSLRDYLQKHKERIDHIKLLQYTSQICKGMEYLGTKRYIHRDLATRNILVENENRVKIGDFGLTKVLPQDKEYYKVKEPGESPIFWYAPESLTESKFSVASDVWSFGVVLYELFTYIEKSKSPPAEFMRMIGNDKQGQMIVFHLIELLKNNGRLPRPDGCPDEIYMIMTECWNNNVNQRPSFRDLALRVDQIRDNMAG

[18] = target: Mast/stem cell growth factor receptor Kit (Homo sapiens) (UniProt P10721); assay: Inhibition of KIT at 5 uM; in short: as §2
[19] = target: Dual specificity mitogen-activated protein kinase kinase 1 (Homo sapiens) (UniProt Q02750); assay: Inhibition of MEK1 at 5 uM; in short: as §2
[20] = target: Hepatocyte growth factor receptor (Homo sapiens) (UniProt P08581); assay: Inhibition of MET at 5 uM; in short: as §2
[21] = target: Serine/threonine-protein kinase 4 (Homo sapiens) (UniProt Q13043); assay: Inhibition of MST1 at 5 uM; in short: as §2
[22] = target: Mitogen-activated protein kinase 14 (Homo sapiens) (UniProt Q16539); assay: Inhibition of p38alpha at 5 uM; in short: as §2
[23] = target: Platelet-derived growth factor receptor alpha (Homo sapiens) (UniProt P16234); assay: Inhibition of PDGFRalpha at 5 uM; in short: as §2
[24] = target: Serine/threonine-protein kinase pim-1 (Homo sapiens) (UniProt P11309); assay: Inhibition of PIM1 at 5 uM; in short: as §2
[25] = target: Serine/threonine-protein kinase pim-2 (Homo sapiens) (UniProt Q9P1W9); assay: Inhibition of PIM2 at 5 uM; in short: as §2
Serine/threonine-protein kinase pim-2 (Homo sapiens), sequence (Q9P1W9 whole entry, looked up): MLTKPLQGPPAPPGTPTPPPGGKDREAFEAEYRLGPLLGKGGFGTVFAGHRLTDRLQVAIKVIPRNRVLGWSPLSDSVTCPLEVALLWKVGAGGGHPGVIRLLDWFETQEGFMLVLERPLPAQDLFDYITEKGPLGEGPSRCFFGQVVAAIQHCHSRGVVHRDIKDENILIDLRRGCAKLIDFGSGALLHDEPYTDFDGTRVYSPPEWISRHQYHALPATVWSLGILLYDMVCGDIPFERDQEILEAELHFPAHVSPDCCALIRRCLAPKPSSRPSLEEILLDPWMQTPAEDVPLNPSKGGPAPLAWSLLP

[26] = target: Ribosomal protein S6 kinase alpha-1 (Homo sapiens) (UniProt Q15418); assay: Inhibition of RPS6KA1 at 5 uM; in short: as §2
Ribosomal protein S6 kinase alpha-1 (Homo sapiens), sequence (Q15418 whole entry): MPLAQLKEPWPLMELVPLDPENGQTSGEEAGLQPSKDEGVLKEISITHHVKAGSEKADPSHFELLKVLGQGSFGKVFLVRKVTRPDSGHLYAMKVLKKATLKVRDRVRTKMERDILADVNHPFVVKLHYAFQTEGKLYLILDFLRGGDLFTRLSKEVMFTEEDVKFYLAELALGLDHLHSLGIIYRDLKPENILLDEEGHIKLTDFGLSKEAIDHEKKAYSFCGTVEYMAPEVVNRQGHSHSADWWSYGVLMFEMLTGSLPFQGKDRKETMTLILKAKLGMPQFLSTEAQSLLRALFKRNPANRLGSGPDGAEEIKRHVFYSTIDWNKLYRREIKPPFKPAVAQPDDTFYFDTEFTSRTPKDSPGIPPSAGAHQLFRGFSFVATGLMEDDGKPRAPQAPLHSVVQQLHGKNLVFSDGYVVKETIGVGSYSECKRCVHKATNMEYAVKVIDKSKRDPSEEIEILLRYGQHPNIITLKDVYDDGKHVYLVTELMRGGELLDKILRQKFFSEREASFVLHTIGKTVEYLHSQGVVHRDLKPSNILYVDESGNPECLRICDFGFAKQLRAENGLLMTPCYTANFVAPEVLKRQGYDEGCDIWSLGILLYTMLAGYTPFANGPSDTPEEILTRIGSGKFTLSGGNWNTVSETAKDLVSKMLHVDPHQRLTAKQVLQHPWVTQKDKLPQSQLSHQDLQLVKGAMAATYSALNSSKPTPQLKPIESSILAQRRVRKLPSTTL

[27] = target: Serine/threonine-protein kinase Sgk1 (Homo sapiens) (UniProt O00141); assay: Inhibition of SGK1 at 5 uM; in short: as §2
[28] = target: 3-phosphoinositide-dependent protein kinase 1 (Homo sapiens) (UniProt O15530); assay: Inhibition of PDK1 at 5 uM
3-phosphoinositide-dependent protein kinase 1 (Homo sapiens), sequence (O15530 whole entry, looked up): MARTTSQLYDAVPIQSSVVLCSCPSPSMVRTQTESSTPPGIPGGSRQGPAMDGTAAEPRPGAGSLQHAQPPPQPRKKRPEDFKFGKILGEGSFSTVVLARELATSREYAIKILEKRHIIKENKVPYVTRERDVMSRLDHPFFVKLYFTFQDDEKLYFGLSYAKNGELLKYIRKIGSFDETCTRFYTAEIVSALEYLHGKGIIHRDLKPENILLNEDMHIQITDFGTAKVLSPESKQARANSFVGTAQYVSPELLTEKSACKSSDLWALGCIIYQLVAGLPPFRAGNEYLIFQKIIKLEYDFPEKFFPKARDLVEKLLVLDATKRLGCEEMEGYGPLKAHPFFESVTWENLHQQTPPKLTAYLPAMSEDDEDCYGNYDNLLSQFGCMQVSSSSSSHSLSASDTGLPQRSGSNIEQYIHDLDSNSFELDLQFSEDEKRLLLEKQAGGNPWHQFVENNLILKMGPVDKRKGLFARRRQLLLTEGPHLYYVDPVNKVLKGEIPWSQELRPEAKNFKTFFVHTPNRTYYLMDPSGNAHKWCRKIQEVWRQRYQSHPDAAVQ

SMILES: Brc1cccc(Nc2ncnc3cc4nc[nH]c4cc23)c1
- IC50 [1]: 2800 nM

SMILES: CCNc1nc(C)c(-c2ccnc(Nc3ccc(N4CCNCC4)cc3)n2)s1
- inhibition [2]: 97%
- inhibition [3]: 80%

SMILES: COc1cc2ncnc(Nc3cccc(Cl)c3)c2cc1OC [TYRPHOSTIN AG-1478]
- IC50 [1]: 530 nM

SMILES: OCCCNc1ccc2ncc(-c3ccc(F)cc3)n2n1
- IC50 [1]: 2410 nM

SMILES: CNc1cc2c(Nc3cccc(Br)c3)ncnc2cn1
- IC50 [1]: 1700 nM

SMILES: COc1cc2ncnc(Nc3cc(Br)c(O)c(Br)c3)c2cc1OC
- IC50 [1]: 120 nM

SMILES: CNc1ccc2ncc(-c3cccc(O)c3)n2n1
- IC50 [1]: 1530 nM

SMILES: c1ccc2cc(Nc3ncnc4[nH]ncc34)ccc2c1
- IC50 [1]: 1350 nM

SMILES: Brc1ccc(Nc2ncnc3[nH]ncc23)cc1
- IC50 [1]: 1560 nM

SMILES: Fc1ccc(Nc2ncnc3[nH]cnc23)cc1
- IC50 [1]: 1030 nM

SMILES: COC(=O)c1ccc(Nc2[nH]cnc3ncnc2-3)cc1
- IC50 [1]: 850 nM

SMILES: NC(=O)c1ccc(-c2cc(-c3ccccc3)cnc2N)cc1
- IC50 [1]: 5150 nM

SMILES: Clc1ccc(Nc2ncnc3[nH]ncc23)cc1
- IC50 [1]: 580 nM

SMILES: c1cc(-c2cc(C3CCNCC3)[nH]n2)ccn1
- IC50 [1]: 646 nM
- IC50 [4]: 575 nM

SMILES: c1cc(-c2cc(C3CCNCC3)n[nH]2)ccn1
- inhibition [2]: 87%
- inhibition [5]: 0%
- inhibition [6]: 3%
- inhibition [7]: 9%
- inhibition [8]: 10%
- inhibition [9]: 0%
- inhibition [10]: 1%
- inhibition [11]: 0%
- inhibition [12]: 15%
- inhibition [13]: 8%
- inhibition [14]: 0%
- inhibition [15]: 3%
- inhibition [16]: 6%
- inhibition [17]: 0%
- inhibition [18]: 7%
- inhibition [19]: 5%
- inhibition [20]: 1%
- inhibition [21]: 0%
- inhibition [22]: 2%
- inhibition [23]: 1%
- inhibition [24]: 4%
- inhibition [25]: 1%
- inhibition [26]: 11%
- inhibition [27]: 7%
- inhibition [28]: 0%

SMILES: CNc1ccc2ncc(-c3ccc(F)cc3)n2n1
- IC50 [1]: 4050 nM

SMILES: c1cc(-c2cnc3sc(NCC4CC4)nn23)ccn1
- IC50 [1]: 1710 nM

SMILES: OCCCNc1ccc2ncc(-c3ccccc3F)n2n1
- IC50 [1]: 3240 nM

SMILES: c1cnn2c(-c3ccncc3)cnc2c1
- IC50 [1]: 3800 nM

SMILES: CC(C)CNc1nn2c(-c3ccncc3)cnc2s1
- IC50 [1]: 6180 nM

SMILES: O=c1[nH]cnc2cc3n[nH]cc3cc12
- IC50 [1]: 8170 nM

SMILES: NC(=O)c1ccc(Nc2ncnc3[nH]cnc23)cc1
- IC50 [1]: 160 nM

SMILES: c1ccc(-c2cnc3ccc(NCCc4ccccn4)nn23)cc1
- IC50 [1]: 4280 nM

SMILES: COCCNc1ccc2ncc(-c3ccc(Cl)cc3)n2n1
- IC50 [1]: 1620 nM

SMILES: COc1cc2ncnc(Nc3cccc(Br)c3)c2cc1OC
- IC50 [1]: 630 nM

SMILES: COCCNc1ccc2ncc(-c3ccc(F)cc3)n2n1
- IC50 [1]: 4090 nM

SMILES: OCCNc1ccc2ncc(-c3ccc(Cl)cc3)n2n1
- IC50 [1]: 2930 nM

SMILES: Fc1cccc(Nc2ncnc3n[nH]cc23)c1
- IC50 [1]: 1090 nM
